Source: ChEMBL document CHEMBL3352345, “Design, synthesis and biological evaluation of novel thieno[3,2-d]pyrimidine derivatives containing diaryl urea moiety as potent antitumor agents” (Eur J Med Chem, 2014)

How the values were obtained:
[1] = Cytotoxicity against human H460 cells after 72 hrs by MTT assay; type: functional, cell-based; conditions: NCI-H460, 72 h
How it was run: (§1)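 Cells suspended in MEM medium, plated and incubated 24 h at 37 °C in 5% CO₂, then exposed to compounds at indicated final concentrations for 72 h. IC₅₀ from averages of three determinations, relative to DMSO vehicle control.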

[2] = system: MDA-MB-231; experiment: Cytotoxicity against human MDA-MB-231 cells after 72 hrs by MTT assay; type: functional, cell-based; conditions: MDA-MB-231, 72 h; how it was run: as §1
[3] = target: Phosphatidylinositol 4,5-bisphosphate 3-kinase catalytic subunit alpha isoform (Homo sapiens, UniProt P42336); experiment: Inhibition of PI3Kalpha (unknown origin) using poly (Glu, Tyr) 4:1 substrate incubated for 30 mins by HTRF assay
[4] = system: HT-29; experiment: Induction of apoptosis in human HT-29 cells assessed as increase in PARP cleavage pre-treated for 48 hrs by Western blot method; type: functional, cell-based
How it was run: (§2)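 HT-29 cells (about 1 × 10⁷) treated 48 h with vehicle or 1 or 5 µM compound; lysates prepared with lysis buffer plus protease inhibitor cocktail and sonicated. Equal total protein run on 10% SDS-PAGE, transferred to PVDF, probed with primary and HRP secondary antibodies. Cleaved PARP to β-actin ratio expressed relative to control.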

[5] = target: RAF proto-oncogene serine/threonine-protein kinase (Homo sapiens, UniProt P04049); experiment: Inhibition of C-Raf (unknown origin) using poly (Glu, Tyr) 4:1 substrate incubated for 30 mins by HTRF assay
How it was run: (§3)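 Compounds in 1% DMSO, blank DMSO as negative control. Reaction started with purified tyrosine kinase, 30 min at 25 °C, stopped with Streptavidin-XL665 and Tk antibody cryptate; read at […] and 615 nm.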

[6] = target: Mast/stem cell growth factor receptor Kit (Homo sapiens, UniProt P10721); experiment: Inhibition of KIT (unknown origin) using poly (Glu, Tyr) 4:1 substrate incubated for 30 mins by HTRF assay; how it was run: as §3
[7] = system: HT-29; experiment: Cytotoxicity against human HT-29 cells after 72 hrs by MTT assay; type: functional, cell-based; conditions: HT-29, 72 h; how it was run: as §1
[8] = target: Vascular endothelial growth factor receptor (Homo sapiens, UniProt P17948+P35916+P35968); experiment: Inhibition of VEGFR (unknown origin) using poly (Glu, Tyr) 4:1 substrate incubated for 30 mins by HTRF assay; type: protein assay
[9] = target: Vascular endothelial growth factor receptor 2 (Homo sapiens, UniProt P35968); experiment: Inhibition of KDR (unknown origin) using poly (Glu, Tyr) 4:1 substrate incubated for 30 mins by HTRF assay
[10] = Cytotoxicity against human MKN45 cells after 72 hrs by MTT assay; type: functional, cell-based; conditions: MKN-45, 72 h; how it was run: as §1
[11] = target: Serine/threonine-protein kinase mTOR (Homo sapiens, UniProt P42345); experiment: Inhibition of mTOR (unknown origin) using poly (Glu, Tyr) 4:1 substrate incubated for 30 mins by HTRF assay; how it was run: as §3
[12] = system: HT-29; experiment: Induction of apoptosis in human HT-29 cells assessed as increase in PARP cleavage at 1 uM pre-treated for 48 hrs by Western blot method relative to beta-actin expression; type: functional; how it was run: as §2
[13] = target: T1, Receptor-type tyrosine-protein kinase FLT3 (Homo sapiens, UniProt P36888); experiment: Inhibition of FLT3 (unknown origin) using poly (Glu, Tyr) 4:1 substrate incubated for 30 mins by HTRF assay; how it was run: as §3
T1 sequence (P36888 whole entry): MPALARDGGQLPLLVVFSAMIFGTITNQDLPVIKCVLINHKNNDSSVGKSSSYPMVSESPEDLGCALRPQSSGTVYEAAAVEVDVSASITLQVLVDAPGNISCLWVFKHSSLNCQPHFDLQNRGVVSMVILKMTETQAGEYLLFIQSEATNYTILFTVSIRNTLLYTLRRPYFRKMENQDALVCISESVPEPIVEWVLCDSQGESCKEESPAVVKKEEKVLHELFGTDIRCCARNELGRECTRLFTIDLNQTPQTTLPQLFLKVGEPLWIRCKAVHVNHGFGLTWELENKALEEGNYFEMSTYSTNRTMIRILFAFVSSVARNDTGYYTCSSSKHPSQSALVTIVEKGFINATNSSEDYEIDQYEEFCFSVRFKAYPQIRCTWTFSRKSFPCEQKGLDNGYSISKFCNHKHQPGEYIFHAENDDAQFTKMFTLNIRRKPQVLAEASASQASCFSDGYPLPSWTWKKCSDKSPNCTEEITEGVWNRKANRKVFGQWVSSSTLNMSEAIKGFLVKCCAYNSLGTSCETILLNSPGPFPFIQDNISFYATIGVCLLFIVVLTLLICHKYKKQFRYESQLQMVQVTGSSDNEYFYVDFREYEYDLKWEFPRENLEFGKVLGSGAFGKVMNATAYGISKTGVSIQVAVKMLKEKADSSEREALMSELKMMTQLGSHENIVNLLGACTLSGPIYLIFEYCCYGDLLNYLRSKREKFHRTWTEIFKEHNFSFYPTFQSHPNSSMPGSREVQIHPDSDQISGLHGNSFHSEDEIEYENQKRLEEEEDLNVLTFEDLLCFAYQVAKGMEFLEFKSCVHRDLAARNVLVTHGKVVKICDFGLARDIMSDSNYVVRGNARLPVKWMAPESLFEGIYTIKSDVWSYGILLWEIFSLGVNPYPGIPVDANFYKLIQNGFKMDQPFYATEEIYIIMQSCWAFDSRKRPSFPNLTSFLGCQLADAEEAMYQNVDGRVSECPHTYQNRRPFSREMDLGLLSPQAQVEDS

[14] = system: HT-29; experiment: Induction of apoptosis in human HT-29 cells assessed as increase in PARP cleavage at 5 uM pre-treated for 48 hrs by Western blot method relative to beta-actin expression; type: functional; how it was run: as §2
[15] = target: Platelet-derived growth factor receptor beta (Homo sapiens, UniProt P09619); experiment: Inhibition of PDGFRbeta (unknown origin) using poly (Glu, Tyr) 4:1 substrate incubated for 30 mins by HTRF assay; how it was run: as §3
[16] = target: Epidermal growth factor receptor (Homo sapiens, UniProt P00533); experiment: Inhibition of EGFR (unknown origin) using poly (Glu, Tyr) 4:1 substrate incubated for 30 mins by HTRF assay
[17] = target: Serine/threonine-protein kinase B-raf (Homo sapiens, UniProt P15056); experiment: Inhibition of B-Raf (unknown origin) using poly (Glu, Tyr) 4:1 substrate incubated for 30 mins by HTRF assay
Chain of Serine/threonine-protein kinase B-raf (P15056 whole entry): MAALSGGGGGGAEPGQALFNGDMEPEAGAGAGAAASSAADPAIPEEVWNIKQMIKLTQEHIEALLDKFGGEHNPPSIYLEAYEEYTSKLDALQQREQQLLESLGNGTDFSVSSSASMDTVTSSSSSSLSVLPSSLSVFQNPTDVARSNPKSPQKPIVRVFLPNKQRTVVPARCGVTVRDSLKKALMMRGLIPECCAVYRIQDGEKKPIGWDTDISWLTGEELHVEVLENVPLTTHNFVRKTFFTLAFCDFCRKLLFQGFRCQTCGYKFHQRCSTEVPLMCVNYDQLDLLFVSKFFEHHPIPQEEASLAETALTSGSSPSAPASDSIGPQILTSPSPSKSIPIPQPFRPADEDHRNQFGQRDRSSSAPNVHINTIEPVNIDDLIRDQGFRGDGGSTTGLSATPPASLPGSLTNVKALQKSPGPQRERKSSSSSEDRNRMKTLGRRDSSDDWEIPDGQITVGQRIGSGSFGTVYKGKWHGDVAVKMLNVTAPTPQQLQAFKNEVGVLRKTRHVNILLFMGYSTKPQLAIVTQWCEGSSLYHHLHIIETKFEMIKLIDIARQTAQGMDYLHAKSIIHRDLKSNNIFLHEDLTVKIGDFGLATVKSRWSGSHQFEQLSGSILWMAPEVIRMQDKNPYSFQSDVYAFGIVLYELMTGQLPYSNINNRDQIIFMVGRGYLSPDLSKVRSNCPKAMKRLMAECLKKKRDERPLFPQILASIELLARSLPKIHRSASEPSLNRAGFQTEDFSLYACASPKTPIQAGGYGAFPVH

Chain of Epidermal growth factor receptor (P00533 whole entry): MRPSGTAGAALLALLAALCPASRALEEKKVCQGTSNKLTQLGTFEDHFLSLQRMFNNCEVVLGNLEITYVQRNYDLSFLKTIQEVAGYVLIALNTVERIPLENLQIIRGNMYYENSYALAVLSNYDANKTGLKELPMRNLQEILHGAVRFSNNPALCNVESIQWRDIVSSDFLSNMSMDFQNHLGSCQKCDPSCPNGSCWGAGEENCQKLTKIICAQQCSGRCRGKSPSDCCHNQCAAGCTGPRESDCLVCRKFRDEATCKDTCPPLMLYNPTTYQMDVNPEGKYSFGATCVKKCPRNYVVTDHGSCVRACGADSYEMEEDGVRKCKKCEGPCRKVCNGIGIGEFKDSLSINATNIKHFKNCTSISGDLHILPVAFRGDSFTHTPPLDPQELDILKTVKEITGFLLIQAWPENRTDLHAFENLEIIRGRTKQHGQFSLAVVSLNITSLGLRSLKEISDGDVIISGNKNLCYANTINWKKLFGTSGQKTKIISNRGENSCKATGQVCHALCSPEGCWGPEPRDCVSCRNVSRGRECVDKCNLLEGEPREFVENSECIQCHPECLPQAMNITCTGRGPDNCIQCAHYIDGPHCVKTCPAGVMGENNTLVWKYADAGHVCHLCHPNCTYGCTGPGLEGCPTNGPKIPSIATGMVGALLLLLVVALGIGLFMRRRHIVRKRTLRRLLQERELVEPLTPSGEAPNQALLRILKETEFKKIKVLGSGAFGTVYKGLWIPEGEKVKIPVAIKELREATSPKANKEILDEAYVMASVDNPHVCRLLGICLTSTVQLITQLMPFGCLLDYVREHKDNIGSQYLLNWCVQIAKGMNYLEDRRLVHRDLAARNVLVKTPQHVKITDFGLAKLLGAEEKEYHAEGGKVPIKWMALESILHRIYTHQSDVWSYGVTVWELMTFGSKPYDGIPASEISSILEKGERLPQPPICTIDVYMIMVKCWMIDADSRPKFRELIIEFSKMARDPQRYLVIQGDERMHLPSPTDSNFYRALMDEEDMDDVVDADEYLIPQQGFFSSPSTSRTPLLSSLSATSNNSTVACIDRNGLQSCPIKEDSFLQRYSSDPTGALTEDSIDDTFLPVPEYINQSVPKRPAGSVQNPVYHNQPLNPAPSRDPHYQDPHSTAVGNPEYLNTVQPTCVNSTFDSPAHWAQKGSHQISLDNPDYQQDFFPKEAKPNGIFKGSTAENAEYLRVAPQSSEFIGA
Chain of RAF proto-oncogene serine/threonine-protein kinase (P04049 whole entry): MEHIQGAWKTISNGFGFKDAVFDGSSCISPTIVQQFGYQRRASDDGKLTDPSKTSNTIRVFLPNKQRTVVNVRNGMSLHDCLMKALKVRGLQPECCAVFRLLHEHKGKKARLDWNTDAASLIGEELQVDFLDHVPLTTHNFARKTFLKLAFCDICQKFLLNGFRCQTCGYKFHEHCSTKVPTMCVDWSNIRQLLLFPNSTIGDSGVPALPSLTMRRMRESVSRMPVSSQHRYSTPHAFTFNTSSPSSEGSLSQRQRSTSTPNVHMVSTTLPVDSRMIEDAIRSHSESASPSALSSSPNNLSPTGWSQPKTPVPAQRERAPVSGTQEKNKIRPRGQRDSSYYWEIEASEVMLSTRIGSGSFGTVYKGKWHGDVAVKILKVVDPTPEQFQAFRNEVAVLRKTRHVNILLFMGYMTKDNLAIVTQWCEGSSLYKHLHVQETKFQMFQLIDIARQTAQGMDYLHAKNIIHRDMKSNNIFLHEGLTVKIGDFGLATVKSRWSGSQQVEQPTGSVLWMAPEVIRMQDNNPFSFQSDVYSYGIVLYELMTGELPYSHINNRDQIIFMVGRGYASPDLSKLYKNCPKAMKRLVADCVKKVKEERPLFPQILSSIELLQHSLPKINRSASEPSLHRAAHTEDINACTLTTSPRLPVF
Chain of Platelet-derived growth factor receptor beta (P09619 whole entry): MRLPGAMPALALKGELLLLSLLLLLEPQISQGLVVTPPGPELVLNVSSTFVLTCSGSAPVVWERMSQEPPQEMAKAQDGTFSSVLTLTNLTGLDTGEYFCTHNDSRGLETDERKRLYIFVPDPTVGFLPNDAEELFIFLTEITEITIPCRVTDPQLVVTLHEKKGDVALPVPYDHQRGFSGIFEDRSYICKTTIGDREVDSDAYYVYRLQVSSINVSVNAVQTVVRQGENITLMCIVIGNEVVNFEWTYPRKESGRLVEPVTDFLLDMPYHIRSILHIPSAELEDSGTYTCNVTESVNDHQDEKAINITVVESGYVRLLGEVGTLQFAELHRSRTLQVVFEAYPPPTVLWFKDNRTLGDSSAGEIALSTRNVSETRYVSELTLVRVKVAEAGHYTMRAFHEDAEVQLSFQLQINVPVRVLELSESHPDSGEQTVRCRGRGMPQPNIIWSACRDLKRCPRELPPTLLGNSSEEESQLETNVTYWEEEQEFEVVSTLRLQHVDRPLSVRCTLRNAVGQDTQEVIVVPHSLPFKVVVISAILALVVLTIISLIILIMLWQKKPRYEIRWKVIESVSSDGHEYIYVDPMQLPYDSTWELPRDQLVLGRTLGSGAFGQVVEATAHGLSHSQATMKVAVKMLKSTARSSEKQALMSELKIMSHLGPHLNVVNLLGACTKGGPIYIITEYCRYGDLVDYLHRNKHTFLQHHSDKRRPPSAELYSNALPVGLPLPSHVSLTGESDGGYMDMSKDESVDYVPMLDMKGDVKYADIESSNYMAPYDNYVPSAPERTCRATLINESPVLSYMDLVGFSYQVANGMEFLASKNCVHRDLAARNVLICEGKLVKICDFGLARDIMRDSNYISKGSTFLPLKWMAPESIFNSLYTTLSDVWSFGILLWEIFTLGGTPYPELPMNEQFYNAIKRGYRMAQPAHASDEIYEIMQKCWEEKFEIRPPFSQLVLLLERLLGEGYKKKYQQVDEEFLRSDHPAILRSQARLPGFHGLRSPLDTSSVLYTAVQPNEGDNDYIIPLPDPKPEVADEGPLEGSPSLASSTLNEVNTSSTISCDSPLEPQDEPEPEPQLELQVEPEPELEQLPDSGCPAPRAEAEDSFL
Chain of Mast/stem cell growth factor receptor Kit (P10721 whole entry): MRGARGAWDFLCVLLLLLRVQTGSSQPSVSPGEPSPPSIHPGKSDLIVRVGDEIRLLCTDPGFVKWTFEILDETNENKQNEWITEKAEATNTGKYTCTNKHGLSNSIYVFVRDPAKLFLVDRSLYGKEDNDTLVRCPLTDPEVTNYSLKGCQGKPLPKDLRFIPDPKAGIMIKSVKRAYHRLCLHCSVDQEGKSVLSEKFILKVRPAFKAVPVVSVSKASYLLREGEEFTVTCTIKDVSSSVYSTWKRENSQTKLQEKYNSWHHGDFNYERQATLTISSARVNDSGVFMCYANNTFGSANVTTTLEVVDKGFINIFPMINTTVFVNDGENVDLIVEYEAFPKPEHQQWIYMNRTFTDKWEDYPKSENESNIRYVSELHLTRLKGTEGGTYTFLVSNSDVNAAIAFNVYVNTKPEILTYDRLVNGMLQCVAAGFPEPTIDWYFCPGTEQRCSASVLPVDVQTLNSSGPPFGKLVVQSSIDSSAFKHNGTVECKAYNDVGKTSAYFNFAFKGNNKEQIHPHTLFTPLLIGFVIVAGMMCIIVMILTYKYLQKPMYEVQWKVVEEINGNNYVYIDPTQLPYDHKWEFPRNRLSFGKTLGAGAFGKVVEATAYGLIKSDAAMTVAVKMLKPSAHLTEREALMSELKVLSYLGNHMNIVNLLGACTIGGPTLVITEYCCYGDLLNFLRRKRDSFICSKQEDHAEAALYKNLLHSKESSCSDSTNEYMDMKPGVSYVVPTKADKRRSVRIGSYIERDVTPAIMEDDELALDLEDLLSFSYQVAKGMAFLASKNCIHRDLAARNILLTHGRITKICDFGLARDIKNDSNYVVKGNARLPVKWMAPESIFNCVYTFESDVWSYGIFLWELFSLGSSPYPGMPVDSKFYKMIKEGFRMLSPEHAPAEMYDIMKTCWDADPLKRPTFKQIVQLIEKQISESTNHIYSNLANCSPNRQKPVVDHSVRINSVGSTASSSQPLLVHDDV

IC50 [3]: 0.13 µM
IC50 [5]: > 10 µM
IC50 [6]: 6.1 µM
IC50 [8]: > 10 µM
IC50 [9]: > 10 µM
IC50 [11]: > 10 µM
IC50 [13]: 1 µM
IC50 [15]: 5.8 µM
IC50 [16]: > 10 µM
IC50 [17]: > 10 µM
Compound: CCN(CC)CCCNc1nc(-c2ccc(NC(=O)Nc3ccc(Cl)cc3)cc2)nc2ccsc12
IC50 [1]: 0.081 µM
IC50 [2]: 0.23 µM
Activity [4]: Dose-dependent effect
IC50 [7]: 0.058 µM
IC50 [10]: 0.18 µM
fold change (FC) [12]: 2.5
fold change (FC) [14]: 3.5
